Data set [1] concerns Ileum. The data set can be described thus: Vasorelaxant activity in K+-depolarized guinea pig ileum longitudinal smooth muscle assessed as inhibition of calcium-induced contraction. It is filed as functional, tissue-based. The conditions noted are these: Cavia porcellus.
Data set [2] in a line: Negative inotropic activity in guinea pig left atrium assessed as decrease in atrial tension relative to control. The conditions noted are these: Cavia porcellus, Cardiac atrium. It is filed as functional, tissue-based.
For data set [3], the system named is Aorta. Kind of data set: Vasorelaxant activity in K+-depolarized guinea pig aorta assessed as inhibition of calcium-induced contraction at 100 uM. It is filed as functional. The conditions noted are these: Cavia porcellus.
Data set [4] in a line: Negative inotropic activity in guinea pig left atrium assessed as decrease in atrial tension at 100 uM relative to control. It is filed as functional, tissue-based, Cavia porcellus, Cardiac atrium. Also on record: scale not given: the % may be the effect or the level left.
Data set [5] is described as follows: Negative chronotropic activity in guinea pig spontaneously beating right atrium assessed as decrease in atrial rate at 100 uM relative to control. It is filed as functional, tissue-based, Cavia porcellus, Cardiac atrium. Also on record: scale not given: the % may be the effect or the level left.
Data set [6] has as its system Ileum. Kind of data set: Vasorelaxant activity in K+-depolarized guinea pig ileum longitudinal smooth muscle assessed as inhibition of calcium-induced contraction at 100 uM. It is filed as functional. The conditions noted are these: Cavia porcellus.
A short description of data set [7]: Negative inotropic activity in guinea pig left atrium assessed as decrease in atrial tension at 50 uM relative to control. Also on record: scale not given: the % may be the effect or the level left. It is filed as functional, tissue-based, Cavia porcellus, Cardiac atrium.
Data set [8] is described as follows: Negative inotropic activity in guinea pig left atrium assessed as decrease in atrial tension at 10 uM relative to control. It is filed as functional, Cavia porcellus, Cardiac atrium. Further details: scale not given: the % may be the effect or the level left.
A short description of data set [9]: Negative chronotropic activity in guinea pig spontaneously beating right atrium assessed as decrease in atrial rate at 100 uM relative to control. Also on record: scale not given: the % may be the effect or the level left.
The next data set concerns the target L-type calcium channel (Rattus norvegicus, UniProt P22002+P27732+Q02485). The data set can be described thus: Displacement of [3H]diltiazem from L-type calcium channel in Sprague-Dawley rat cardiac myocytes at 10 uM. It is filed as cell-based. The conditions noted are these: probe [3H]diltiazem, read-out: Activity.
The nature of data set [10]: Negative chronotropic activity in guinea pig spontaneously beating right atrium assessed as decrease in atrial rate at 5 uM relative to control. It is filed as functional, Cavia porcellus, Cardiac atrium. Also on record: scale not given: the % may be the effect or the level left.
In data set [11] the test system is Ileum. Kind of data set: Vasorelaxant activity in K+-depolarized guinea pig ileum longitudinal smooth muscle assessed as inhibition of calcium-induced contraction at 1 uM. It is filed as functional. The conditions noted are these: Cavia porcellus.
Data set [12] in a line: Negative inotropic activity in guinea pig left atrium assessed as decrease in atrial tension at 5 uM relative to control. It is filed as functional, Cavia porcellus, Cardiac atrium. Further details: scale not given: the % may be the effect or the level left.
Data set [13] concerns Ileum. The data set can be described thus: Vasorelaxant activity in K+-depolarized guinea pig ileum longitudinal smooth muscle assessed as inhibition of calcium-induced contraction at 50 uM. It is filed as functional. The conditions noted are these: Cavia porcellus.
Data set [14] in a line: Dissociation constant, pKa of the compound. It is filed as physicochemical. Summed up: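 pKa values are calculated in silico, not measured experimentally.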
Data set [15] is described as follows: Negative chronotropic activity in guinea pig spontaneously beating right atrium assessed as decrease in atrial rate at 10 uM relative to control. It is filed as functional, Cavia porcellus, Cardiac atrium. Also on record: scale not given: the % may be the effect or the level left.
Data set [16] is described as follows: Negative inotropic activity in guinea pig left atrium assessed as decrease in atrial tension at 1 uM relative to control. Also on record: scale not given: the % may be the effect or the level left. It is filed as functional, Cavia porcellus, Cardiac atrium.
In data set [17] the target is Voltage-gated L-type calcium channel (Rattus norvegicus, UniProt P22002+Q02485+P27732). The data set can be described thus: Displacement of [3H]diltiazem from L-type calcium channel in Sprague-Dawley rat cardiac myocytes. It is filed as cell-based. The gist of the method: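 Rat cardiomyocyte preparation. [3H]diltiazem at 5 nM is incubated with test compound at increasing concentrations from 0.1 nM to 100 µM. The readout is the inhibition of [3H]diltiazem binding to the benzothiazepine site.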
A general note: Loss of bound radioactivity is the signal in a displacement assay; it reports binding, not function.

In data set [18] the test system is Aorta. The data set can be described thus: Vasorelaxant activity in K+-depolarized guinea pig aorta assessed as inhibition of calcium-induced contraction at 50 uM. It is filed as functional. The conditions noted are these: Cavia porcellus.
Data set [19] concerns Ileum. Kind of data set: Vasorelaxant activity in K+-depolarized guinea pig ileum longitudinal smooth muscle assessed as inhibition of calcium-induced contraction at 10 uM. It is filed as functional. The conditions noted are these: Cavia porcellus.

This is an account of results in ChEMBL document CHEMBL1140072, “Discovery of novel and cardioselective diltiazem-like calcium channel blockers via virtual screening” (J Med Chem, 2008).

Broadly, the IC50 is the point on the concentration scale where inhibition reaches its midpoint. By EC50 is commonly meant the concentration at which the effect is half-maximal. Usually EC30 stands for the point of the concentration-response curve where the effect stands at 30%. What is called pKa is the pH at which an ionisable group is half protonated. Broadly, the Ki is the dissociation constant of the complex between target and ligand, obtained from inhibition or displacement.

Consider `COc1ccccc1NC(=O)OCC1CCCCN1C` (configuration not stated), for which, in the data set on Ileum [1], the IC50 came to 18400 nM. Besides, the EC50 in data set [2] was 970 nM. The results for the inhibition at 100 µM with Aorta [3] and in the data set on Ileum [6] were 10% and 73%, respectively. The Activity in data set [4] came to 87%; in [5], 17%.
Take `CCc1c(C)cc(C)cc1OC[C@@H](O)CNC(C)C`: in data set [2], the EC50 is 3590 nM. The inhibition at 100 µM in the data set with Aorta [3] was 30%. For the same compound, the Activity in [7] is reported as 76%; in [5], 40%.
Take `CN1CCN(S(=O)(=O)c2cccc3cccnc23)CC1`: the EC50 in data set [2] is 450 nM. Further, the Activity worked out at 84% in data set [8] and 19% in data set [9]. Further, the inhibition at 100 µM with Aorta [3] was determined as 18%; in the data set on Ileum [6] it was 28%. Besides, the inhibition at 10 µM on L-type calcium channel was 60%.
`COc1ccc([C@@H]2Sc3ccccc3N(CCN(C)C)C(=O)[C@@H]2OC(C)=O)cc1` [DILTIAZEM]: the IC50 in the data set with Ileum [1] was 110 nM; in [2], 2600 nM. Moreover, in [2], the EC30 is 70 nM. Also, in [2], the EC50 was 790 nM. The Activity in [8] turned out to be 78%; in data set [10], 94%. The inhibition at 100 µM with Aorta [3] worked out at 88%. In the data set with Ileum [11], the inhibition at 1 µM is 98%.
With `O=C(COc1ccccc1Cl)N1CCNCC1`, the EC50 in data set [2] turned out to be 520 nM. Besides, the inhibition at 100 µM in the data set on Aorta [3] is 1%. In addition, the Activity is given as 60% in data set [7] and 3% in data set [5].
With `CC(C)NC[C@@H](O)COc1cccc2ccccc12` [DEXPROPRANOLOL], the inhibition at 100 µM with Aorta [3] is 36%; in the data set on Ileum [6] it was 74%. The Activity is on record as 92% in data set [7] and 26% in [9].
On to `CN(C)CCNc1cc(-c2cccnc2)nc2ccccc12`, for which the IC50 with Ileum [1] is 20300 nM. The EC50 in data set [2] came to 300 nM. Also, the inhibition at 100 µM in the data set on Aorta [3] was found to be 5%; in the data set on Ileum [6], 72%. The figures for the Activity in data set [12] and in [5] were 76% and 4%, respectively.
Turning to `COc1cc2c(cc1OC)[C@H]1CC(=O)[C@H]3CCC[C@H]3N1CC2`, the EC50 in data set [2] turned out to be 2170 nM. In the data set on Aorta [3], the inhibition at 100 µM worked out at 3%. Moreover, the Activity in data set [4] stood at 64%; in data set [5], 4%.
As for `CN(Cc1ccccc1)Cc1ccnc(Br)c1O`, in the data set on Ileum [1], the IC50 amounted to 3280 nM. Moreover, the inhibition at 50 µM with Ileum [13] worked out at 57%. The EC50 in data set [2] stood at 1110 nM. Besides, the inhibition at 100 µM in the data set on Aorta [3] amounted to 2%. Besides, the Activity is recorded as 70% in [4] and 6% in [5].
For the compound `Cc1ccccc1CC(=O)c1ccc(O)c(CN(C)C)c1O`, in [2], the EC50 amounted to 840 nM. Also, the inhibition at 100 µM with Aorta [3] was determined as 4%. Also, the Activity in data set [12] is listed as 78%; in [9], 48%. For the same compound, the pKa in data set [14] came to 10.7.
`CCO[C@]1(c2ccc(Br)cc2)SC=C(C)n2c1noc2=O`: the EC50 in data set [2] was 70 nM. The inhibition at 100 µM came to 11% with Aorta [3] and 3% in the data set with Ileum [6]. Also, the results for the Activity in data set [15] and in [16] were 16% and 58%, respectively.
Take `O=S(=O)(c1ccc(Cl)cc1)N(C1CCNCC1)C1CC1`: the IC50 in the data set on Ileum [1] came out at 14100 nM. In the data set with Ileum [13], the inhibition at 50 µM worked out at 89%. Besides, in [2], the EC50 was 310 nM. Moreover, the inhibition at 100 µM with Aorta [3] was 19%. For the same compound, the values for the Activity in data set [7] and in data set [9] were 76% and 64%, respectively.
Take `COc1ccc(CN(CCN(C)C)c2ccccn2)cc1` [PYRILAMINE]: in data set [2], the EC50 worked out at 6260 nM. In addition, the inhibition at 100 µM in the data set on Aorta [3] was found to be 23%. The Activity worked out at 81% in [4] and 47% in data set [5].
As for `CN(C)CCNC(=O)c1cc2ccccc2cc1O`, the half-inhibitory concentration (IC50) in the data set on Ileum [1] is 20200 nM. Also, the concentration giving a half-maximal response (EC50) in data set [2] stood at 350 nM. The inhibition at 100 µM in the data set with Aorta [3] amounted to 13%; in the data set with Ileum [6], 61%. The Activity was found to be 90% in data set [4] and 35% in data set [5]. The Ki in data set [17] is 450 nM.
Consider `CN(C)CCOC(c1ccc(Cl)cc1)c1ccccn1` (configuration not stated) [CARBINOXAMINE], for which, in the data set on Ileum [1], the IC50 was determined as 9340 nM. Further, the inhibition at 50 µM with Ileum [13] is 62%. In [2], the EC30 came out at 480 nM. For the same compound, in data set [2], the EC50 stood at 250 nM. Moreover, the inhibition at 100 µM with Aorta [3] was 28%. In addition, the Activity in [4] was 76%; in [5], 48%. For the same compound, the Ki in data set [17] came out at 1080 nM.
For the compound `Cc1cc(C(C)(C)C)cc(C)c1NC(=O)CN1CCOCC1`, the EC50 in data set [2] was found to be 840 nM. Besides, the Activity in data set [8] came to 87%; in [5], 29%. Also, the inhibition at 100 µM with Aorta [3] amounted to 26%.
In the case of `CC(C)(CNC(=S)Nc1ccccc1)N1CCOCC1`, the IC50 in the data set with Ileum [1] is 16500 nM. For the same compound, the EC50 in [2] came out at 730 nM. Besides, the inhibition at 100 µM in the data set on Aorta [3] is 20%; in the data set on Ileum [6], 76%. The Activity came out at 94% in data set [4] and 10% in data set [5].
As for `O=S(=O)(c1cccc2c(Cl)cccc12)N1CCCNCC1`, the EC50 in data set [2] came out at 430 nM. For the same compound, the Activity in data set [4] worked out at 98%; in data set [9], 46%. For the same compound, in the data set with Aorta [18], the inhibition at 50 µM amounted to 43%. The inhibition at 10 µM in the data set with Ileum [19] is 40%.
Consider `CCN(CC)CCOc1ccc2ccc(=O)oc2c1`, for which the EC50 in data set [2] stood at 250 nM. For the same compound, the figures for the Activity in data set [8] and in data set [5] were 67% and 28%, respectively. In addition, the inhibition at 100 µM was found to be 14% in the data set with Aorta [3] and 22% in the data set on Ileum [6].
Turning to `CCOc1ccc(NC(=O)CCN(CC)CC)cc1`, the EC50 in data set [2] was 1050 nM. In addition, the inhibition at 100 µM with Aorta [3] turned out to be 11%. In addition, the Activity in data set [4] was determined as 79%; in [5], 30%.
Regarding `COc1ccc(Cl)cc1NC(=O)N1CCN(C)CC1`, the EC50 in [2] was 340 nM. Also, the inhibition at 100 µM is 7% in the data set with Aorta [3] and 44% with Ileum [6]. The figures for the Activity in [7] and in data set [5] were 67% and 10%, respectively.
